Measurements from ChEMBL document CHEMBL1134536, “Nonpeptidic, monocharged, cell permeable ligands for the p56lck SH2 domain” (J Med Chem, 2001).

Assays:
Homo sapiens = species on record: Homo sapiens; assay: Percent permeated in 3 hours in Caco-2 model; type: ADME, organism-based; conditions: caco-2, 3 h
Procedure, shortened: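 Caco-2 monolayers on collagen-coated polycarbonate filters, grown up to 25 days (passages 23–50). Cells equilibrated in HBSS pH 7.4 for 30 min at 37 °C. Drug applied apically at 0.01–0.1 mM final in HBSS at 37 °C, 5% CO2. Basolateral samples taken at intervals; cumulative amount plotted against time. Mannitol used to check monolayer integrity; mass balance >90%; at least triplicates.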

Jurkat [1] = assay: Inhibition of Ca+2 influx in jurkat T cells; type: functional, cell-based; conditions: Homo sapiens
Procedure, shortened: (§1)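 Jurkat cells loaded with 2 μM Fluo-3 AM plus Pluronic F127 for 1 h at room temperature, washed, resuspended in HBSS with 10 mM HEPES pH 7.5. 4 × 10^6 cells per cuvette equilibrated to 37 °C; compound added 80 s before TCR cross-linking with 2 μg mouse anti-human CD3. Cytoplasmic calcium followed by fluorescence over time; EC50 from percent of control fluorescence at six doses.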

[2] = target: Tyrosine-protein kinase Lck (Homo sapiens, UniProt P06239); assay: Binding affinity for p56lck SH2 domain site
[3] = Inhibition of IL-2 production from CD4+T cells; type: functional, cell-based; conditions: Homo sapiens, CD4+ T cell
Procedure, shortened: (§2)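 Purified human CD4+ T cells (5 × 10^4/well) in RPMI 1640 with 1% FBS. Compound diluted from DMSO stock, preincubated 1 h at 37 °C. Cells activated with 0.12 ng/well anti-CD3, 100 ng/well anti-CD28 and anti-mouse IgG magnetic beads, then incubated overnight at 37 °C, 5% CO2. Secreted IL-2 in supernatant measured by ELISA.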

[4] = Inhibition of proliferation of CD4+T cells; type: functional, cell-based; conditions: Homo sapiens, CD4+ T cell
Procedure, shortened: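 Human CD4+ T cells, 5 × 10^4/well, preincubated with compound for 1 h at 37 °C. Stimulated with anti-CD3, anti-CD28 and anti-mouse IgG beads. Pulsed 48 h after activation with 0.5 μCi/well [3H]-thymidine, incubated a further 18 h at 37 °C, harvested, and incorporated radioactivity counted.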

[5] = Inhibition of IL-2 production in CD4+T cells; type: functional, cell-based; conditions: Homo sapiens, CD4+ T cell; procedure, shortened: as §2
Jurkat [6] = assay: Percent Inhibition of Ca+2 influx in jurkat T cells at 50 uM concentration; type: functional; conditions: Homo sapiens; procedure, shortened: as §1
Jurkat [7] = assay: Percent inhibition of Ca+2 influx in jurkat T cells at 50 uM concentration; type: functional; conditions: Homo sapiens; procedure, shortened: as §1

Tyrosine-protein kinase Lck, sequence (P06239 whole entry, the tested form may be a part): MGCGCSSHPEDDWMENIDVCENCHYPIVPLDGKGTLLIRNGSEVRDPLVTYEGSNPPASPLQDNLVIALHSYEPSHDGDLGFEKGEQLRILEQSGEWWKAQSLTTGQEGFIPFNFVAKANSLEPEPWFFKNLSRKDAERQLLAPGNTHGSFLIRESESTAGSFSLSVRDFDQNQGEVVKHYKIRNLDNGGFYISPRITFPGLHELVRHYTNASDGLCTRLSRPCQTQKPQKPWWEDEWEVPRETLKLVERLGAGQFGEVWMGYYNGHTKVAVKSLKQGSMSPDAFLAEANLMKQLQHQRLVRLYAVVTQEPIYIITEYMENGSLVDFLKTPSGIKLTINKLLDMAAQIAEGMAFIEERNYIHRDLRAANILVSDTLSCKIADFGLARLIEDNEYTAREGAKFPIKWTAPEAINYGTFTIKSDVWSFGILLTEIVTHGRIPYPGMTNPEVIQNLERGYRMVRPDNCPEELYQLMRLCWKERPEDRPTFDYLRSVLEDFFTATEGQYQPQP

Row | SMILES | Permeated (Homo sapiens) [%] | EC50 (Jurkat [1]) [µM] | Kd [2] [µM] | EC50 [3] [µM] | EC50 [4] [µM] | EC50 [5] [µM] | inhibition at 50 µM (Jurkat [6]) [%] | inhibition at 50 µM (Jurkat [7]) [%]
1 | COc1ccc(Cn2ccc(C)c(NC(=O)C(Cc3ccc(C(C)(C)C(=O)O)cc3)NC(=O)Cc3ccc4ccccc4c3)c2=O)cc1 (racemic) | 0.6 | 30.5 | 0.28 | – | – | – | – | –
2 | COc1ccc(Cn2ccc(C)c(NC(=O)C(Cc3ccc(CC(=O)O)cc3)NC(C)=O)c2=O)cc1 (centres undefined) | 0.4 | – | 7 | – | – | – | – | –
3 | COc1ccc(Cn2ccc(C)c(NC(=O)[C@H](Cc3ccc(C(C)(C)C(=O)O)cc3)NC(=O)C(C)(C)c3ccc4ccccc4c3)c2=O)cc1 | 21 | 10.1 | – | 9.4 | 8.7 | – | – | –
4 | COc1ccc(Cn2ccc(C)c(NC(=O)C(Cc3ccc(CC(=O)O)cc3)NC(=O)Cc3cccc4ccccc34)c2=O)cc1 (centres undefined) | 0.3 | > 100 | 1.3 | – | – | – | – | –
5 | COc1ccc(Cn2cccc(NC(=O)C(Cc3ccc(CC(=O)O)cc3)NC(=O)Cc3cccc4ccccc34)c2=O)cc1 (centres undefined) | 1.3 | – | 23 | – | – | – | – | –
6 | COc1ccc(Cn2ccc(C)c(NC(=O)[C@@H](Cc3ccc(C(C)(C)C(=O)O)cc3)NC(=O)C(C)(C)c3ccc4ccccc4c3)c2=O)cc1 | 16 | – | – | – | 16.6 | 11.3 | 57 | 29
7 | COc1ccc(CNC(=O)[C@H](CCC(=O)O)NC(=O)[C@H](Cc2ccc(CC(=O)O)cc2)NC(=O)Cc2cccc3ccccc23)cc1 | 0.3 | > 100 | – | – | – | – | – | –
8 | COc1ccc(Cn2ccc(C)c(NC(=O)C(Cc3ccc(C(C)(C)C(=O)O)cc3)NC(=O)Cc3cccc4ccccc34)c2=O)cc1 (racemic) | 0.4 | 51 | 1.2 | – | – | – | – | –
